Experimental data: BindingDB's records for doi:10.1021/jm000911j (Universidad De Valencia, 2000)

Target: Acyl carrier protein,/NADH dehydrogenase [ubiquinone] flavoprotein 1, mitochondrial (Bos taurus, UniProt P25708+P52505)
Assay: Inhibition of NADH oxidase activity.
Method in brief: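 Beef-heart submitochondrial particles (sonicated frozen-thawed mitochondria), preactivated with 300 µM NADH, assayed at 22 °C in 50 mM potassium phosphate pH 7.4, 1 mM EDTA (0.28 nM complex I). Aerobic oxidation of 75 µM NADH with no added quinone, followed at 340 nm. Ethanolic compound added cumulatively, 5 min on ice per step, ethanol ≤2%. IC50 is the final concentration giving 50% inhibition.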

Sequence of Acyl carrier protein,/NADH dehydrogenase [ubiquinone] flavoprotein 1, mitochondrial (P25708 21-464 limits assumed, other chains not shown): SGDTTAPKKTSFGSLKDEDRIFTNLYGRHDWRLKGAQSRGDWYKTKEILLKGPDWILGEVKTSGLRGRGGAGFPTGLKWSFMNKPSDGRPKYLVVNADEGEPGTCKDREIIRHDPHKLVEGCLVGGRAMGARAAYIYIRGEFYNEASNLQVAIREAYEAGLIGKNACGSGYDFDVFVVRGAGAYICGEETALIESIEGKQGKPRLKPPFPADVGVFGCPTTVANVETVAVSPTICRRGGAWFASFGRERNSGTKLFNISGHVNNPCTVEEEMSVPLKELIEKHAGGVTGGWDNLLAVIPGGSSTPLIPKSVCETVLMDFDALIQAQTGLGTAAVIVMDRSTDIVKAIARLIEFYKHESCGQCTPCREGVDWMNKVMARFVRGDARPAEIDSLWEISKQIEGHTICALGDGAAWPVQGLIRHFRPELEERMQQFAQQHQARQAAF

| Compound | IC50 |
| --- | --- |
| CCCCCCCCCCC(N=O)[C@H]1CC[C@@H]([C@@H]2CC[C@H]([C@H](O)CCCCCCCCCCC(CC3=C[C@H](C)OC3=O)N=O)O2)O1 (some centres not stated) [3-{13-Hydroxy-2-hydroxyimino-13-[5'-(1-hydroxyimino-undecyl)-octahydro-[2,2']bifuranyl-5-yl]-tridecyl}-5-methyl-5H-furan-2-one(4,24-didehydroxy-4,24-dihydroxyliminorolliniastatin-1)] | 0.34 nM |
| CCCCCCCCCC[C@H](O)[C@H]1CC[C@H]([C@H]2CC[C@H]([C@H](O)CCCCC(CCCCCCCC3=C[C@H](C)OC3=O)N=O)O2)O1 (some centres not stated) [10-oxime-guanacone] | 0.34 nM |
